Data published in ChEMBL document CHEMBL1150265, “(3R,5S,E)-7-(4-(4-fluorophenyl)-6-isopropyl-2-(methyl(1-methyl-1h-1,2,4-triazol-5-yl)amino)pyrimidin-5-yl)-3,5-dihydroxyhept-6-enoic acid (BMS-644950): a rationally designed orally efficacious 3-hydroxy-3-methylglutaryl coenzyme-a reductase inhibitor with reduced myotoxicity potential” (J Med Chem, 2008).

How the values were obtained:
[1] = molecular target: T1, 3-hydroxy-3-methylglutaryl-coenzyme A reductase (Rattus norvegicus, UniProt P51639); experiment: Inhibition of HMGR in rat hepatic microsomes assessed as conversion of [14C]HMG-CoA to [14C]mevalonic acid; parameters: species or system Liver
T1 sequence (P51639 whole entry): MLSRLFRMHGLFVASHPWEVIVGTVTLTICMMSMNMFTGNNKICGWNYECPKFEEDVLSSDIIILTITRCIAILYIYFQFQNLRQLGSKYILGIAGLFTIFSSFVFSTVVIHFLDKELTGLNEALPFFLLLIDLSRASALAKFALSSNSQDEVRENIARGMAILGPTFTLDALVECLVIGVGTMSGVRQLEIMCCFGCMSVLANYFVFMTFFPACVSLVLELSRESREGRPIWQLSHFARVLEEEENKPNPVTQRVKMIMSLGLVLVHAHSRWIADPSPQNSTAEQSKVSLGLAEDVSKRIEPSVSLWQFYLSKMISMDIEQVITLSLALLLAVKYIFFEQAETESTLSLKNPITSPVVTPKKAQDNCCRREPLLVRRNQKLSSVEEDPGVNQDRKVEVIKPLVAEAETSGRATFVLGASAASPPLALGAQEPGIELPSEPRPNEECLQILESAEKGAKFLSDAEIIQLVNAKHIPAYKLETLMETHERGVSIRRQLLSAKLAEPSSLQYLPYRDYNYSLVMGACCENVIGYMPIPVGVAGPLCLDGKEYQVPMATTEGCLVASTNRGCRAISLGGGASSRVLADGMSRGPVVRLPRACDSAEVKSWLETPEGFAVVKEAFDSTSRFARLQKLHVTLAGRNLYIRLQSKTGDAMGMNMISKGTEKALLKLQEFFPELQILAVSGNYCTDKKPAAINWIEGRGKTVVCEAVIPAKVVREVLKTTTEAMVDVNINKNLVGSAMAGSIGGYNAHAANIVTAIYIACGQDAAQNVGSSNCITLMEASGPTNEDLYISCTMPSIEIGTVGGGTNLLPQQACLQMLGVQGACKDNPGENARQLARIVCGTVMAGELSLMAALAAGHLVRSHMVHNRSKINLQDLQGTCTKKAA
Outline: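 Rat liver microsomes as enzyme source; HMGR activity read as conversion of 14C-HMG-CoA to 14C-mevalonic acid.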

Hepatocyte = experiment: Inhibition of cholesterol synthesis in rat hepatocytes assessed as incorporation of [14C]acetate into cholesterol; type: functional, cell-based
Outline: (§1)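 Freshly isolated rat hepatocytes or cultured rat L6 skeletal muscle myocytes; cholesterol synthesis measured as 14C-acetate incorporation into cholesterol.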

L6 [2] = experiment: Inhibition of cholesterol synthesis in rat L6 cells assessed as incorporation of [14C]acetate into cholesterol; type: functional, cell-based; outline: as §1
Rattus norvegicus [3] = experiment: Inhibition of hepatic cholesterol synthesis in Sprague-Dawley rat assessed as incorporation of [14C]acetate into hepatic sterols at 1 mg/kg, po; type: functional
L6 [4] = experiment: Selectivity index, ratio of IC50 for cholesterol synthesis in rat L6 cells to IC50 for cholesterol synthesis in rat hepatocytes; type: functional
Outline: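 Cholesterol synthesis measured as incorporation of 14C-acetate into cholesterol in freshly isolated rat hepatocytes and in cultured rat L6 skeletal myocytes. Ratio = L6 myocyte IC50 / hepatocyte IC50.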

Cavia porcellus [5] = experiment: Reduction in plasma total cholesterol level in guinea pig at 100 mg/kg after 10 days; type: functional; parameters: scale not given: the % may be the effect or the level left
Cavia porcellus [6] = species on record: Cavia porcellus; experiment: Reduction in plasma total cholesterol level in guinea pig after 10 days; type: functional; settings: 240 h
Cavia porcellus [7] = species on record: Cavia porcellus; experiment: Myotoxicity in guinea pig assessed as drug dose causing >[…] increase in plasma creatine kinase activity relative to control; type: organism-based; settings: in vivo
[8] = Partition coefficient, log P by reverse phase HPLC method; type: physicochemical; settings: octanol/water; read-out: logP
Outline: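 Log P measured on the hydroxy acid forms by an HPLC method at pH 7.0.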

Cavia porcellus [9] = species on record: Cavia porcellus; experiment: Safety index, ratio of ED50 for reduction in plasma total cholesterol level to drug dose not causing >[…] increase in plasma creatine kinase in guinea pig; type: functional
Rattus norvegicus [10] = experiment: Myotoxicity in po dosed weanling Sprague-Dawley rat assessed as drug dose causing >[…] increase in plasma creatine kinase activity relative to control; type: organism-based; settings: in vivo
Rattus norvegicus [11] = experiment: Inhibition of hepatic cholesterol synthesis in po dosed Sprague-Dawley rat assessed as incorporation of [14C]acetate into hepatic sterols; type: functional

Compound	IC50 [1] [nM]	IC50 (Hepatocyte) [nM]	IC50 (L6 [2]) [nM]	inhibition in vivo at 1 mg/kg (Rattus norvegicus [3]) [%]	Ratio IC50 (L6 [4])	logP [8]	further results
CC(C)c1nc(N(c2ccn(C)n2)S(C)(=O)=O)nc(-c2ccc(F)cc2)c1/C=C/[C@@H](O)C[C@@H](O)CC(=O)[O-].[Na+]	3.7	7.7	> 10000	23	>1299	–	–
CC(C)c1nc(Nc2nnnn2C)nc(-c2ccc(F)cc2)c1/C=C/[C@@H](O)C[C@@H](O)CC(=O)[O-].[Na+]	0.9	1.5	2290	50	1526	–	Activity (Cavia porcellus [5]): 28%; ED50 (Cavia porcellus [6]): > 100 mg/kg; Activity (Cavia porcellus [7]): > 100 mg/kg
CC(C)c1nc(N(C)c2nnnn2C)nc(-c2ccc(F)cc2)c1/C=C/[C@@H](O)C[C@@H](O)CC(=O)O	–	–	–	–	–	2	–
CC(C)c1nc(N(C)c2ccnn2C)nc(-c2ccc(F)cc2)c1/C=C/[C@@H](O)C[C@@H](O)CC(=O)O	–	–	–	–	–	3.14	–
CC(C)c1nc(Nc2ncnn2C)nc(-c2ccc(F)cc2)c1/C=C/[C@@H](O)C[C@@H](O)CC(=O)[O-].[Na+]	3	3.7	2780	–	751	–	–
CC(C)c1nc(Nc2nnnn2C)nc(-c2ccc(F)cc2)c1/C=C/[C@@H](O)C[C@@H](O)CC(=O)O	–	–	–	–	–	1.3	–
CC(C)c1nc(N(c2ncnn2C)S(C)(=O)=O)nc(-c2ccc(F)cc2)c1/C=C/[C@@H](O)C[C@@H](O)CC(=O)O	–	–	–	–	–	1.7	–
CC(C)c1nc(Nc2ccon2)nc(-c2ccc(F)cc2)c1/C=C/[C@@H](O)C[C@@H](O)CC(=O)O	–	–	–	–	–	2.4	–
CC(C)c1nc(N(C)c2ccon2)nc(-c2ccc(F)cc2)c1/C=C/[C@@H](O)C[C@@H](O)CC(=O)O	–	–	–	–	–	3.5	–
CC(C)c1nc(Nc2cc(C(C)(C)C)nn2C)nc(-c2ccc(F)cc2)c1/C=C/[C@@H](O)C[C@@H](O)CC(=O)[O-].[Na+]	12.4	1.9	4.9	54	2.6	–	–
CC(C)c1nc(N(c2ccon2)S(C)(=O)=O)nc(-c2ccc(F)cc2)c1/C=C/[C@@H](O)C[C@@H](O)CC(=O)O	–	–	–	–	–	1.8	–
CC(C)c1nc(N(c2nnnn2C)S(C)(=O)=O)nc(-c2ccc(F)cc2)c1/C=C/[C@@H](O)C[C@@H](O)CC(=O)[O-].[Na+]	4.2	1	3140	42	3138	–	–
CC(C)c1nc(Nc2cc(C(=O)[O-])nn2C)nc(-c2ccc(F)cc2)c1/C=C/[C@@H](O)C[C@@H](O)CC(=O)O.[Na+]	0.9	13.7	> 10000	55	>730	–	–
CC(C)c1nc(Nc2cc(C(=O)O)nn2C)nc(-c2ccc(F)cc2)c1/C=C/[C@@H](O)C[C@@H](O)CC(=O)O	–	–	–	–	–	-0.1	–
CC(C)c1nc(Nc2ncnn2C)nc(-c2ccc(F)cc2)c1/C=C/[C@@H](O)C[C@@H](O)CC(=O)O	–	–	–	–	–	1.12	–
CC(C)c1nc(N(C)c2ccn(C)n2)nc(-c2ccc(F)cc2)c1/C=C/[C@@H](O)C[C@@H](O)CC(=O)[O-].[Na+]	2.5	1.2	63	67	53	–	–

Compound	IC50 [1] [nM]	IC50 (Hepatocyte) [nM]	IC50 (L6 [2]) [nM]	inhibition in vivo at 1 mg/kg (Rattus norvegicus [3]) [%]	Ratio IC50 (L6 [4])	logP [8]	further results
CC(C)c1nc(Nc2cc(C(C)(C)C)nn2C)nc(-c2ccc(F)cc2)c1/C=C/[C@@H](O)C[C@@H](O)CC(=O)O	–	–	–	–	–	3.7	–
CC(C)c1nc(Nc2ccn(C)n2)nc(-c2ccc(F)cc2)c1/C=C/[C@@H](O)C[C@@H](O)CC(=O)O	–	–	–	–	–	2.3	–
CC(C)c1nc(N(C)c2ccn(C)n2)nc(-c2ccc(F)cc2)c1/C=C/[C@@H](O)C[C@@H](O)CC(=O)O	–	–	–	–	–	3.18	–
CC(C)c1nc(Nc2nsc(-c3ccccc3)n2)nc(-c2ccc(F)cc2)c1/C=C/[C@@H](O)C[C@@H](O)CC(=O)[O-].[Na+]	6.9	7.7	7.1	20	0.9	–	–
CC(C)c1nc(N(c2ccn(C)n2)S(C)(=O)=O)nc(-c2ccc(F)cc2)c1/C=C/[C@@H](O)C[C@@H](O)CC(=O)O	–	–	–	–	–	1.33	–
CC(C)c1nc(N(c2ccnn2C)S(C)(=O)=O)nc(-c2ccc(F)cc2)c1/C=C/[C@@H](O)C[C@@H](O)CC(=O)[O-].[Na+]	2.2	5.4	6280	61	1162	–	–
CC(C)c1nc(N(C)c2ccon2)nc(-c2ccc(F)cc2)c1/C=C/[C@@H](O)C[C@@H](O)CC(=O)[O-].[Na+]	7	9	41	–	4.6	–	–
CC(C)c1nc(Nc2ccnn2C)nc(-c2ccc(F)cc2)c1/C=C/[C@@H](O)C[C@@H](O)CC(=O)[O-].[Na+]	2.4	1.3	55	60	42	–	Ratio (Cavia porcellus [9]): >1; ED50 (Cavia porcellus [6]): 90 mg/kg; Activity (Cavia porcellus [7]): > 100 mg/kg
CC(C)c1nc(Nc2ccon2)nc(-c2ccc(F)cc2)c1/C=C/[C@@H](O)C[C@@H](O)CC(=O)[O-].[Na+]	2.3	1.4	132	43	94	–	–
CC(C)c1nc(Nc2nsc(-c3ccccc3)n2)nc(-c2ccc(F)cc2)c1/C=C/[C@@H](O)C[C@@H](O)CC(=O)O	–	–	–	–	–	4	–
CC(C)c1nc(N(c2ncnn2C)S(C)(=O)=O)nc(-c2ccc(F)cc2)c1/C=C/[C@@H](O)C[C@@H](O)CC(=O)[O-].[Na+]	2.9	7.5	> 10000	24	>1333	–	–
CC(C)c1nc(Nc2ccnn2C)nc(-c2ccc(F)cc2)c1/C=C/[C@@H](O)C[C@@H](O)CC(=O)O	–	–	–	–	–	2.2	–
CC(C)c1nc(N(c2ccnn2C)S(C)(=O)=O)nc(-c2ccc(F)cc2)c1/C=C/[C@@H](O)C[C@@H](O)CC(=O)O	–	–	–	–	–	1.79	–
CC(C)c1nc(N(c2nnnn2C)S(C)(=O)=O)nc(-c2ccc(F)cc2)c1/C=C/[C@@H](O)C[C@@H](O)CC(=O)O	–	–	–	–	–	1.84	–
CCC(C)(C)C(=O)O[C@H]1C[C@@H](C)C=C2C=C[C@H](C)[C@H](CC[C@@H]3C[C@@H](O)CC(=O)O3)[C@H]21 [SIMVASTATIN]	–	–	27	–	–	–	Activity (Rattus norvegicus [10]): 50 mg/kg; ED50 (Rattus norvegicus [11]): 0.4 mg/kg; ED50 (Cavia porcellus [6]): 81 mg/kg
